Structures are written as SMILES. The source made the active and inactive calls. The calls are words filed in the database; no cut-off is given here.

The test system of series [1] is Rattus norvegicus. Put plainly: Central dopamine receptor stimulating activity in reserpenized Sprague-Dawley rat assessed as latency period of motor activity at 2 umol/kg, sc measured 6 hrs post-reserpine challenge by motility meter analysis. The series is classed as functional. Put shortly: (§1)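 Male Sprague-Dawley rats (200-350 g) given reserpine 10 mg/kg ip 6 h before testing. Drug in saline, 2 µmol/kg sc in the neck. Rats then placed singly in photocell motility meters. Counts recorded per 5-min period until effect ceased (<10 counts/5 min), giving duration and AUC. Means of four to six recordings. Testing 1–6 p.m.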

Series [2] relates to Rattus norvegicus. Put plainly: Central serotonin receptor stimulating activity in Sprague-Dawley rat assessed as reduction in 5-HTP accumulation in striatum of brain at 2 umol/kg, sc by spectrophotometric method. It is filed as functional, organism-based. The essentials:
(§2)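 Male Sprague-Dawley rats (200-350 g), reserpinized. Compounds dissolved in saline immediately before use, neutral pH, 10 mL/kg, given sc over a dose range. Aromatic-L-amino-acid decarboxylase inhibited (100 mg/kg). Dopa and 5-HTP accumulation measured spectrophotometrically in striatum, limbic forebrain and remaining hemispheral portions. ED50 = dose giving 50% of maximal reduction versus control portions, estimated from dose-response curves. Experiments run 9–12 a.m.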

Series [3] deals with Rattus norvegicus. Put plainly: Central noradrenaline receptor stimulating activity in Sprague-Dawley rat assessed as reduction in DOPA accumulation in hemispheral portion of cerebrum at 2 umol/kg, sc by spectrophotometric method. The series is classed as functional, organism-based. The essentials:
as §2

Series [4] relates to Rattus norvegicus. Put plainly: Central serotonin receptor stimulating activity in Sprague-Dawley rat assessed as reduction in 5-HTP accumulation in hemispheral portion of cerebrum at 2 umol/kg, sc by spectrophotometric method. It is filed as functional, organism-based. Put shortly: as §2
For series [5], the system named is Rattus norvegicus. The series is described as follows: Toxicity in sc dosed Sprague-Dawley rat assessed as gross behaviour at ED50. The series is classed as organism-based. To be noted: in vivo.
The test system of series [6] is Rattus norvegicus. The series is described as follows: Central dopamine receptor stimulating activity in reserpenized Sprague-Dawley rat assessed as duration of action of motor activity at 2 umol/kg, sc measured 6 hrs post-reserpine challenge by motility meter analysis. It is filed as functional. The essentials:
as §1

Series [7] has as its system Rattus norvegicus. The series is described as follows: Central dopamine receptor stimulating activity in Sprague-Dawley rat assessed as reduction in DOPA accumulation in striatum of brain at 2 umol/kg, sc by spectrophotometric method. It is filed as functional. The essentials: as §2
In series [8] the test system is Rattus norvegicus. Put plainly: Central serotonin receptor stimulating activity in Sprague-Dawley rat assessed as reduction in 5-HTP accumulation in limbic region of brain at 2 umol/kg, sc by spectrophotometric method. The series is classed as functional, organism-based. The conditions noted are these: Limbic system. The essentials: as §2
Series [9] deals with Rattus norvegicus. The series is described as follows: Central dopamine receptor stimulating activity in Sprague-Dawley rat assessed as reduction in DOPA accumulation in limbic region of brain at 2 umol/kg, sc by spectrophotometric method. The series is classed as functional. To be noted: Limbic system. Put shortly:
as §2

The test system of series [10] is Rattus norvegicus. The series is described as follows: Central dopamine receptor stimulating activity in reserpenized Sprague-Dawley rat assessed as duration of action of motor activity at 20 umol/kg, po administered via stomach tube measured 6 hrs post-reserpine challenge by motility meter analysis. The series is classed as functional. Put shortly:
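Male Sprague-Dawley rats (200-350 g) given reserpine 10 mg/kg ip 6 h before testing. Drug in saline, 20 µmol/kg po by stomach tube. Rats then placed singly in photocell motility meters. Counts recorded per 5-min period until effect ceased (<10 counts/5 min) to give duration of action. Testing 1–6 p.m.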

For orientation: ED50 means the dose that gives a 50% effect, or the effect in half of the subjects. As for `Br.CCCN(CC)C1CCc2c(O)cccc2C1` (stereo not given), the Time in series [1] amounted to 0 min; in series [6], 82 min; in series [10], 40 min. The outcome in series [2], in series [3], in series [4] and in [8] was inactive. Further, the Activity entry in series [5] is on record as “Non-toxic”. The ED50 in series [7] came to 0.017 µmol/kg; in [9], 0.024 µmol/kg.

Take `Br.CCCCN(CC)C1CCc2c(O)cccc2C1` (stereo not given): the Time was determined as 0 min in series [1], 118 min in series [6] and 63 min in series [10]. Moreover, the outcome in [2], in series [3], in series [4] and in series [8] was inactive. Besides, the Activity result in series [5] was “Non-toxic”. The 50% effective dose (ED50) in series [7] stood at 0.035 µmol/kg; in series [9], 0.03 µmol/kg.

As to `Br.CCN(CC)C1CCc2c(O)cccc2C1` (stereo not given), the Time in series [1] was determined as 0 min; in series [6] it was 54 min. Further, the outcome in series [2], in series [3], in series [4] and in series [8] was inactive. The Activity result in [5] is “Non-toxic”. Further, the results for the median effective dose (ED50) in series [7] and in series [9] were 0.071 µmol/kg and 0.077 µmol/kg, respectively.

For the compound `Br.CCCCN(CCC)C1CCc2c(O)cccc2C1` (stereo not given), the Time in series [1] is 0 min; in series [6], 158 min; in series [10] it was 117 min. Besides, the result in series [2], in [3], in series [4] and in series [8] was inactive. Moreover, the Activity result in series [5] is recorded as “Non-toxic”. The median effective dose (ED50) was found to be 0.014 µmol/kg in series [7] and 0.011 µmol/kg in [9].

For `CN1CCc2cccc3c2[C@H]1Cc1ccc(O)c(O)c1-3` [APOMORPHINE], the Time stood at 0 min in series [1], 60 min in [6] and 33 min in series [10]. The results for the ED50 in [7] and in series [9] were 0.22 µmol/kg and 0.19 µmol/kg, respectively.

Regarding `Br.CCCN(CCC)C1CCc2c(O)cccc2C1` (stereo not given), the values for the Time in series [1], in series [6] and in series [10] were 0 min, 127 min and 121 min, respectively. Moreover, the result in series [2], in [3], in series [4] and in series [8] was inactive. Besides, the Activity entry in series [5] is reported as “Non-toxic”. The ED50 in series [7] turned out to be 0.009 µmol/kg; in series [9], 0.011 µmol/kg.

As for `CCCCCN(CCC)C1CCc2c(cccc2OC)C1.O=C(O)C(=O)O` (stereo not given), the Time is given as 15 min in series [1] and 93 min in series [6]. Besides, the outcome in series [2], in series [3], in series [4] and in [8] was inactive. Also, in series [5], the Activity result is listed as “Non-toxic”. For the same compound, the values for the ED50 in series [7] and in [9] were 0.101 µmol/kg and 0.092 µmol/kg, respectively.

In the case of `CCCN(CC(C)(C)C)C1CCc2c(O)cccc2C1.Cl` (stereo not given), the Time in series [1] worked out at 9 min; in [6] it was 68 min. Also, the outcome in series [2], in series [3], in series [4] and in series [8] was inactive. The Activity result in series [5] is recorded as “Non-toxic”. Also, the figures for the median effective dose (ED50) in series [7] and in series [9] were 0.12 µmol/kg and 0.2 µmol/kg, respectively.

With `Br.CCN(C)C1CCc2c(O)cccc2C1` (stereo not given), the Time is 3 min in [1] and 31 min in [6]. Moreover, the result in [2], in series [3], in [4] and in [8] was inactive. Besides, in [5], the Activity result is given as “Non-toxic”. The median effective dose (ED50) stood at 0.053 µmol/kg in [7] and 0.074 µmol/kg in [9].

Consider `CCCN(CCc1ccccc1)C1CCc2c(O)cccc2C1.Cl` (stereo not given), for which the Time is 0 min in series [1] and 53 min in [6]. Also, the result in [2], in series [3], in [4] and in series [8] was inactive. In addition, the Activity result in series [5] is on record as “Non-toxic”. Further, the median effective dose (ED50) in [7] is 0.017 µmol/kg; in series [9], 0.022 µmol/kg.

Source of the values: ChEMBL document CHEMBL3227985, “N-Alkylated 2-aminotetralins: central dopamine-receptor stimulating activity” (J Med Chem, 1979).
